Results as given in ChEMBL document CHEMBL1122803, “Folate antagonists. 22. Antimalarial and antibacterial effects of 2,4-diamino-6-quinazolinesulfonamides” (1984).
≈ marks a conversion by molar mass, not a printed value.

What was measured:
Plasmodium berghei [1] = assay: Antimalarial activity as survivor numbers at day 60 for drug-sensitive Plasmodium berghei infected mice (Mus musculus) at 320 mg/kg subcutaneous dose over 72 hrs; assay type: functional
Outline: (§1)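 Mice infected with drug-sensitive P. berghei got one subcutaneous dose in sesame or peanut oil 72 h postinfection. Read-out is the number of mice alive at 60 days postinfection, termed "cured", without subinoculation to confirm parasitological cure. Groups of five per dose, or 10 where indicated.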

Plasmodium berghei [2] = assay: Antimalarial activity as survivor number at day 60 against drug-sensitive Plasmodium berghei infected mice (Mus musculus) at 160 mg/kg subcutaneous dose after 72 hr; assay type: functional; outline: as §1
Plasmodium berghei [3] = assay: Antimalarial activity as survivor numbers at day 60 for drug-sensitive Plasmodium berghei infected mice (Mus musculus) at 80 mg/kg subcutaneous dose over 72 hr; assay type: functional; outline: as §1
Plasmodium berghei [4] = assay: Antimalarial activity as survivor numbers at day 60 for drug-sensitive Plasmodium berghei infected mice (Mus musculus) at 40 mg/kg subcutaneous dose over 72 hr; assay type: functional; outline: as §1
Plasmodium berghei [5] = assay: Antimalarial activity as change in MST against drug-sensitive Plasmodium berghei infected mice (Mus musculus) at 160 mg/kg subcutaneous dose after 72h; assay type: functional
Pseudomonas aeruginosa [6] = assay: Compound was tested in vitro against Pseudomonas aeruginosa 28, by gradient-plate test; assay type: functional
Outline: (§2)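 Antibacterial testing in vitro by gradient-plate test. Read-out was the minimum inhibitory concentration, with values exceeding 25 reported as >25.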

Shigella sonnei [7] = assay: Compound was tested in vitro against Shigella sonnei C-10, by gradient-plate test; assay type: functional; outline: as §2
Escherichia coli [8] = assay: Compound was tested in vitro against Escherichia coli Vogel, by gradient-plate test; assay type: functional; outline: as §2
Staphylococcus aureus [9] = assay: In vitro antibacterial activity against […] S 18713.; assay type: functional; outline: as §2
Plasmodium berghei [10] = assay: Antimalarial activity as change in MST for drug-sensitive Plasmodium berghei infected mice (Mus musculus) at 640 mg/kg subcutaneous dose over 72 hr; assay type: functional
Staphylococcus aureus [11] = assay: In vitro antibacterial activity against […] U.C-76.; assay type: functional; outline: as §2
Plasmodium berghei [12] = assay: Antimalarial activity as change in MST for drug-sensitive Plasmodium berghei infected mice (Mus musculus) at 40 mg/kg subcutaneous dose over 72hr; assay type: functional
Enterococcus faecalis [13] = assay: In vitro antibacterial activity against Streptococcus faecalis MGH-2.; assay type: functional; outline: as §2
Plasmodium berghei [14] = assay: Antimalarial activity as toxic deaths 2-5 days post infection for drug-sensitive Plasmodium berghei infected mice (Mus musculus) at 320 mg/kg subcutaneous dose over 72 hrs; assay type: functional
Outline: (§3)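 P. berghei (drug-sensitive) infected mice dosed once subcutaneously 72 h postinfection, compound in sesame or peanut oil. Read-out is the count of deaths on days 2–5 after infection, attributed to drug toxicity. Five animals per dose level, or 10 where indicated.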

Plasmodium berghei [15] = assay: Antimalarial activity as survivor numbers at day 60 for drug-sensitive Plasmodium berghei infected mice (Mus musculus) at 40 mg/kg over 72 hr; assay type: functional; outline: as §1
Plasmodium berghei [16] = assay: Antimalarial activity as toxic deaths 2-5 days post infection for drug-sensitive Plasmodium berghei infected mice (Mus musculus) at 640 mg/kg subcutaneous dose over 72 hr; assay type: functional; outline: as §3
Plasmodium berghei [17] = assay: Antimalarial activity as survivor numbers at day 60 against drug-sensitive Plasmodium berghei infected mice (Mus musculus) at 160 mg/kg subcutaneous dose after 72 hr; assay type: functional; outline: as §1
Plasmodium berghei [18] = assay: In vivo antimalarial activity against drug-sensitive Plasmodium berghei in mice (Mus musculus) after 320 mg/kg subcutaneous dose for 72 hrs as survivors 60 days post infection
Plasmodium berghei [19] = assay: Antimalarial activity as survivor numbers at day 60 for drug-sensitive Plasmodium berghei infected mice (Mus musculus) at 640 mg/kg subcutaneous dose over 72 hr; assay type: functional; outline: as §1
Plasmodium berghei [20] = assay: Antimalarial activity as change in MST against drug-sensitive Plasmodium berghei infected mice (Mus musculus) at 20 mg/kg subcutaneous dose after 72h; assay type: functional
[21] = system: Mycobacterium tuberculosis; assay: In vitro antibacterial activity against Mycobacterium tuberculosis H37Rv.; assay type: functional
Outline: (§4)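 Mycobacterium tuberculosis tested in vitro by gradient-plate test; minimum inhibitory concentration reported.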

Escherichia coli [22] = assay: Tested in vitro against Escherichia coli Vogel. by gradient-plate test; assay type: functional; outline: as §2
Pseudomonas aeruginosa [23] = assay: In vitro against Pseudomonas aeruginosa 28. by gradient-plate test; assay type: functional; outline: as §2
Shigella sonnei [24] = assay: In vitro antibacterial activity against Shigella sonnei C-10.; assay type: functional; outline: as §2
Plasmodium berghei [25] = assay: Antimalarial activity as change in MST for drug-sensitive Plasmodium berghei infected mice (Mus musculus) at 80mg/kg subcutaneous dose over 72h; assay type: functional
Plasmodium berghei [26] = assay: Antimalarial activity as change in MST for drug-sensitive Plasmodium berghei infected mice (Mus musculus) at 40 mg/kg subcutaneous dose over 72 hr; assay type: functional
Plasmodium berghei [27] = assay: Antimalarial activity as survivor numbers at day 60 for drug-sensitive Plasmodium berghei infected mice (Mus musculus) at 320 mg/kg subcutaneous dose for 72 hr; assay type: functional; outline: as §1
Enterococcus faecalis [28] = assay: Compound was tested in vitro against Streptococcus faecalis MGH-2. by gradient-plate test.; assay type: functional; outline: as §2
Pseudomonas aeruginosa [29] = assay: Compound was tested in vitro against Pseudomonas aeruginosa 28. by gradient-plate test.; assay type: functional; outline: as §2
Shigella sonnei [30] = assay: Compound was tested in vitro against Shigella sonnei C-10. by gradient-plate test.; assay type: functional; outline: as §2
Plasmodium berghei [31] = assay: Antimalarial activity as change in MST for drug-sensitive Plasmodium berghei infected mice (Mus musculus) after 72 hrs at 320 mg/kg subcutaneous dose; assay type: functional
[32] = system: Mycobacterium tuberculosis; assay: Compound was tested in vitro against Mycobacterium tuberculosis H37Rv. by gradient-plate test.; assay type: functional; outline: as §4
Plasmodium berghei [33] = assay: Antimalarial activity as change in MST against drug-sensitive Plasmodium berghei infected mice (Mus musculus) at 160 mg/kg subcutaneous dose after 72 hr; assay type: functional
Escherichia coli [34] = assay: Compound was tested in vitro against Escherichia coli Vogel. by gradient-plate test.; assay type: functional; outline: as §2
Plasmodium berghei [35] = assay: Antimalarial activity as change in MST for drug-sensitive Plasmodium berghei infected mice (Mus musculus) at 80 mg/kg subcutaneous dose over 72 hr; assay type: functional
Plasmodium berghei [36] = assay: Antimalarial activity as change in MST against drug-sensitive Plasmodium berghei infected mice (Mus musculus) at 20 mg/kg subcutaneous dose after 72 hr; assay type: functional
Staphylococcus aureus [37] = assay: Compound was tested in vitro against […] S 18713 by gradient-plate test.; assay type: functional; outline: as §2
Staphylococcus aureus [38] = assay: Compound was tested in vitro against […] U.C-76. by gradient-plate test.; assay type: functional; outline: as §2
Plasmodium berghei [39] = assay: Antimalarial activity as survivor numbers at day 60 for drug-sensitive Plasmodium berghei infected mice (Mus musculus) at 320 mg/kg over 72 hr; assay type: functional; outline: as §1
Plasmodium berghei [40] = assay: Antimalarial activity as survivor numbers at day 60 for drug-sensitive Plasmodium berghei infected mice (Mus musculus) at 320 mg/kg subcutaneous dose over 72 hr; assay type: functional; outline: as §1
Plasmodium berghei [41] = assay: Antimalarial activity as toxic deaths 2-5 days post infection for drug-sensitive Plasmodium berghei infected mice (Mus musculus) at 320 mg/kg subcutaneous dose over 72 hr; assay type: functional; outline: as §3
Plasmodium berghei [42] = assay: Antimalarial activity as survivor numbers at day 60 against drug-sensitive Plasmodium berghei infected mice (Mus musculus) at 20 mg/kg subcutaneous dose after 72 hr; assay type: functional; outline: as §1
Plasmodium berghei [43] = assay: Antimalarial activity as survivor number at day 60 for drug-sensitive Plasmodium berghei infected mice (Mus musculus) at 640 mg/kg subcutaneous dose over 72 hr; assay type: functional; outline: as §1

Structure (SMILES): Nc1nc(N)c2cc(S(=O)(=O)c3ccc4ccccc4c3)ccc2n1
- survivors at day 60 (Plasmodium berghei [1]): 5
- survivors at day 60 (Plasmodium berghei [2]): 5
- survivors at day 60 (Plasmodium berghei [3]): 5
- survivors at day 60 (Plasmodium berghei [4]): 5

Structure (SMILES): Nc1nc(N)c2cc(S(N)(=O)=O)ccc2n1
- Delta MST (Plasmodium berghei [5]): 0.3 days
- MIC (Pseudomonas aeruginosa [6]): > 25 µg/mL
- MIC (Shigella sonnei [7]): > 25 µg/mL
- MIC (Escherichia coli [8]): > 25 µg/mL
- MIC (Staphylococcus aureus [9]): > 25 µg/mL
- Delta MST (Plasmodium berghei [10]): 0.3 days
- MIC (Staphylococcus aureus [11]): > 25 µg/mL
- Delta MST (Plasmodium berghei [12]): 0.1 days
- MIC (Enterococcus faecalis [13]): > 25 µg/mL

Structure (SMILES): Nc1nc(N)c2c(Cl)c(NCc3ccc(Cl)c(Cl)c3)ccc2n1
- toxic deaths (Plasmodium berghei [14]): 5
- survivors at day 60 (Plasmodium berghei [15]): 5
- survivors at day 60 (Plasmodium berghei [3]): 5
- toxic deaths (Plasmodium berghei [16]): 5
- survivors at day 60 (Plasmodium berghei [17]): 5

Structure (SMILES): Nc1nc(N)c2cc(S(=O)(=O)N3CCOCC3)ccc2n1
- survivors at day 60 (Plasmodium berghei [18]): 5
- survivors at day 60 (Plasmodium berghei [19]): 10
- Delta MST (Plasmodium berghei [20]): 1.7 days
- MIC (Staphylococcus aureus [9]): > 25 µg/mL
- MIC [21]: > 25 µg/mL
- MIC (Staphylococcus aureus [11]): 2 µg/mL (≈ 6.47 µM)
- survivors at day 60 (Plasmodium berghei [17]): 10
- MIC (Escherichia coli [22]): > 25 µg/mL
- Delta MST (Plasmodium berghei [12]): 4.7 days
- MIC (Pseudomonas aeruginosa [23]): > 25 µg/mL
- MIC (Shigella sonnei [24]): > 25 µg/mL
- Delta MST (Plasmodium berghei [25]): 14.5 days
- MIC (Enterococcus faecalis [13]): < 0.25 µg/mL

Structure (SMILES): CCN(CC)S(=O)(=O)c1ccc2nc(N)nc(N)c2c1
- Delta MST (Plasmodium berghei [5]): 9.4 days
- Delta MST (Plasmodium berghei [20]): 0.7 days
- Delta MST (Plasmodium berghei [26]): 3.3 days
- Delta MST (Plasmodium berghei [10]): 5 days
- Delta MST (Plasmodium berghei [27]): 5 days
- Delta MST (Plasmodium berghei [25]): 4.3 days

Structure (SMILES): Nc1nc(N)c2cc(S(=O)(=O)N3CCc4ccccc4C3)ccc2n1
- MIC (Enterococcus faecalis [28]): > 25 µg/mL
- MIC (Pseudomonas aeruginosa [29]): > 25 µg/mL
- MIC (Shigella sonnei [30]): > 25 µg/mL
- Delta MST (Plasmodium berghei [31]): 3.9 days
- Delta MST (Plasmodium berghei [26]): 0.3 days
- MIC [32]: > 25 µg/mL
- Delta MST (Plasmodium berghei [10]): 6.3 days
- Delta MST (Plasmodium berghei [33]): 0.7 days
- MIC (Escherichia coli [34]): > 25 µg/mL
- Delta MST (Plasmodium berghei [35]): 0.7 days
- Delta MST (Plasmodium berghei [36]): 0.3 days
- MIC (Staphylococcus aureus [37]): > 25 µg/mL
- MIC (Staphylococcus aureus [38]): > 25 µg/mL

Structure (SMILES): CN(C)S(=O)(=O)c1ccc2nc(N)nc(N)c2c1
- Delta MST (Plasmodium berghei [5]): 15.9 days
- Delta MST (Plasmodium berghei [20]): 7.3 days
- Delta MST (Plasmodium berghei [39]): 5 days
- Delta MST (Plasmodium berghei [26]): 8.7 days
- Delta MST (Plasmodium berghei [25]): 16.1 days

Structure (SMILES): CC1(C)N=C(N)N=C(N)N1c1ccc(Cl)cc1.Cl [CHLORCYCLOGUANIL HYDROCHLORIDE]
- Delta MST (Plasmodium berghei [31]): 3 days
- Delta MST (Plasmodium berghei [26]): 13.4 days
- Delta MST (Plasmodium berghei [10]): 5 days
- Delta MST (Plasmodium berghei [33]): 5 days
- Delta MST (Plasmodium berghei [35]): 21.6 days
- Delta MST (Plasmodium berghei [36]): 7.9 days

Structure (SMILES): CCc1nc(N)nc(N)c1-c1ccc(Cl)cc1 [PYRIMETHAMINE]
- survivors at day 60 (Plasmodium berghei [40]): 2
- toxic deaths (Plasmodium berghei [41]): 3
- Delta MST (Plasmodium berghei [26]): 1 days
- survivors at day 60 (Plasmodium berghei [3]): 3
- Delta MST (Plasmodium berghei [42]): 7.7 days
- toxic deaths (Plasmodium berghei [16]): 2
- survivors at day 60 (Plasmodium berghei [17]): 5
- survivors at day 60 (Plasmodium berghei [43]): 1
